In ChEMBL document CHEMBL4765399, “Design, synthesis, and biological evaluation of 5-((8-methoxy-2-methylquinolin-4-yl)amino)-1H-indole-2-carbohydrazide derivatives as novel Nur77 modulators” (Eur J Med Chem, 2020):
Active and inactive are the calls of the source. No cut-off for these calls is given here.

How the values were obtained:
SMMC-7721 = test: Antiproliferative activity against human SMMC-7721 cells assessed as reduction in cell viability incubated for 48 hrs by MTT assay; format: functional, cell-based; conditions: SMMC-7721, 48 h
Outline: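 MTT assay after 48 h exposure at six concentrations, range chosen by cytotoxicity. Inhibition = (ODcontrol − ODtest)/ODcontrol × 100%; IC50 is the concentration halving OD versus untreated cells. Means ± SD of three independent determinations. HepG2 and SMMC-7721 grown in DMEM, QGY-7703 and LO2 in RPMI 1640, with 10% FBS at 37 °C.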

QGY-7703 [1] = test: Upregulation of Nur77 expression in human QGY-7703 cells incubated for 6 hrs by Western blot analysis; format: functional, cell-based; conditions: dose 0.5-2 µM
Outline: (§1)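 HepG2, QGY-7703 and SMMC-7721 cells treated with the indicated concentrations for 6 h. HepG2 also given 2.0 µM over a time course. Lysis in RIPA with protease and phosphatase inhibitors; 40-80 µg protein by SDS-PAGE, nitrocellulose transfer. Membranes blocked with 5% milk, primary antibody overnight, HRP secondary, chemiluminescence. GAPDH as loading control.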

[2] = target: Nuclear receptor subfamily 4immunitygroup A member 1 (Homo sapiens, UniProt P22736); test: Modulation of Nur77 in human HepG2 cells assessed as induction of Nur77 translocation into cytoplasm from nucleus by measuring increase in protein expression in cytoplasm at 2 uM by western blot analysis; format: subcellular; conditions: filed as modulator, time 1-8 hrs, TDE = time-dependent effect
Outline: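 HepG2 given 2.0 µM for set times; cells swollen 10 min on ice in HEPES/NaCl/EDTA/CaCl2/MgCl2 buffer, 0.1% NP40 added, spun 15000 rpm 3 min at 4 °C giving cytoplasmic supernatant; pellet extracted in RIPA. Fractions blotted for Nur77, with PARP (nuclear) and tubulin (cytoplasmic) as loading controls.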

HepG2 [3] = test: Antiproliferative activity against human HepG2 cells assessed as reduction in cell viability at 2 uM by MTT assay; format: functional, cell-based; conditions: time 12-48 hrs, TDE = time-dependent effect
Outline: (§2)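 Cells treated with 2.0 µM over a time course; viability read by MTT. HepG2, SMMC-7721 kept in DMEM, QGY-7703 in RPMI 1640, with 10% FBS at 37 °C and 5% CO2.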

QGY-7703 [4] = test: Antiproliferative activity against human QGY-7703 cells assessed as reduction in cell viability at 2 uM by MTT assay; format: functional, cell-based; conditions: time 12-48 hrs, TDE = time-dependent effect; outline: as §2
HepG2 [5] = test: Induction of morphological changes in human HepG2 cells assessed as reduction in cell number at 1 to 2 uM incubated for 6 to 12 hrs by phase contrast microscopic analysis; format: functional, cell-based; conditions: dose 1-2 µM, time 6-12 hrs
Outline: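 HepG2 cells given graded concentrations; morphology monitored at set time points by phase-contrast optical microscopy.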

HepG2 [6] = test: Induction of autophagy in human HepG2 cells assessed as increase in LC3-II expression measured after 12 hrs by Western blot analysis; format: functional, cell-based; conditions: dose 0.5-2 µM
Outline: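 HepG2, QGY-7703 and SMMC-7721 treated with graded concentrations for 12 h. Lysed in RIPA with inhibitors; 40-80 µg protein separated by SDS-PAGE, blotted to nitrocellulose, blocked 1 h in 5% milk, primary antibodies overnight (LC3, Beclin1, Bip, CHOP, TRB3), HRP secondaries, chemiluminescence.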

HepG2 [7] = test: Induction of autophagy in Nur77 knockout human HepG2 cells assessed as increase in Beclin 1 expression at 2 uM measured after 6 to 12 hrs by Western blot analysis; format: functional, cell-based; conditions: time 6-12 hrs
Outline: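 Scrambled-control and shNur77 HepG2 given DMSO or 2.0 µM for 6 or 12 h; immunoblotting of RIPA lysates for LC3, Beclin1 and Nur77 after SDS-PAGE and nitrocellulose transfer, chemiluminescent detection.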

HepG2 [8] = test: Induction of endoplasmic reticulum stress in Nur77 […] human HepG2 cells assessed as TRB3 protein expression at 2 uM incubated for 12 hrs by Western blot analysis; format: functional, cell-based
Outline: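 HepG2 and shNur77 HepG2 exposed to DMSO or 2.0 µM for 6 and 12 h; lysates immunoblotted for TRB3, Bip, CHOP and Nur77 (SDS-PAGE, nitrocellulose, overnight primary antibodies, HRP secondary, chemiluminescence).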

HepG2 [9] = test: Upregulation of Nur77 expression in human HepG2 cells at 2 uM measured after 1 to 6 hrs by western blot analysis; format: functional, cell-based; conditions: time 1-6 hrs; outline: as §1
HepG2 [10] = test: Induction of endoplasmic reticulum stress in human HepG2 cells assessed as increase in bip expression at 2 uM measured after 1 to 4 hrs by Western blot analysis; format: functional, cell-based; conditions: time 1-4 hrs
Outline: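 HepG2 exposed to 2.0 µM over a time course; Nur77, Bip, p-EIF2a, TRB3 and LC3 levels followed by Western blot of RIPA lysates.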

HepG2 [11] = test: Antitumor activity against human HepG2 cells xenografted in BALB/c mouse assessed as tumor weight at 20 mg/kg/day, ip administered for 15 days (reference value: 0.86 +/- 0.18 g); format: functional; conditions: dose 10 mg/kg/day; time 15 day; in the assay text read “10 mg/kg/day” for “20 mg/kg/day”
Outline: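 Subcutaneous flank xenograft of 5×10^6 HepG2 cells in 4-week-old male Balb/c nude mice. At about 100 mm³, 15 mice were randomized into three groups: vehicle, 10 or 20 mg/kg i.p. daily for 15 days. Tumor size was measured every day, and tumors were excised and weighed at the end.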

HepG2 [12] = test: Induction of apoptosis in human HepG2 cells assessed as early apoptotic cells at 1 uM incubated for 12 hrs by Annexin V-FITC/PI staining based flow cytometry (reference value: 3.99%); format: functional
HepG2 [13] = test: Induction of apoptosis in human HepG2 cells assessed as necrotic cells at 1 uM incubated for 12 hrs by Annexin V-FITC/PI staining based flow cytometry (reference value: 0.068%); format: functional
HepG2 [14] = test: Induction of apoptosis in human HepG2 cells transfected with shRNA assessed as late apoptotic cells at 2 uM incubated for 12 hrs by Annexin V-FITC/PI staining based flow cytometry (reference value: 2.18%); format: functional
HepG2 [15] = test: Upregulation of Nur77 expression in human HepG2 cells pretreated with nuclear export inhibitor, LMB followed by incubation with compound for 12 hrs by western blot analysis; format: functional, cell-based
HepG2 [16] = test: Induction of endoplasmic reticulum stress in human HepG2 cells transfected with shNur77 assessed as increase in PDI protein expression at 2 uM incubated for 6 hrs by confocal microsocopic analysis; format: functional, cell-based
Outline: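 HepG2, or HepG2 plus shNur77 HepG2, treated with 2.0 µM for 6 h, fixed in 4% paraformaldehyde 20 min, permeabilised 0.1% Triton X-100, blocked in 5% BSA, stained with PDI antibody and imaged by confocal fluorescence microscopy.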

HepG2 [17] = test: Antitumor activity against human HepG2 cells xenografted in BALB/c mouse assessed as reduction in PCNA expression in tumor tissue at 10 to 20 mg/kg/day, ip for 15 days by immunocytochemistry staining; format: functional, organism-based; conditions: dose 10-20 mg/kg/day, time 15.0 day
Outline: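 HepG2 cells (5×10^6) injected subcutaneously into flanks of 4-week-old male Balb/c nude mice. At about 100 mm³, 15 mice were randomized to vehicle, 10 or 20 mg/kg i.p. once daily for 15 days. Tumors were then excised for immunostaining of paraffin sections (5 μm) or for western blot.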

Chain of Nuclear receptor subfamily 4immunitygroup A member 1 (P22736 whole entry): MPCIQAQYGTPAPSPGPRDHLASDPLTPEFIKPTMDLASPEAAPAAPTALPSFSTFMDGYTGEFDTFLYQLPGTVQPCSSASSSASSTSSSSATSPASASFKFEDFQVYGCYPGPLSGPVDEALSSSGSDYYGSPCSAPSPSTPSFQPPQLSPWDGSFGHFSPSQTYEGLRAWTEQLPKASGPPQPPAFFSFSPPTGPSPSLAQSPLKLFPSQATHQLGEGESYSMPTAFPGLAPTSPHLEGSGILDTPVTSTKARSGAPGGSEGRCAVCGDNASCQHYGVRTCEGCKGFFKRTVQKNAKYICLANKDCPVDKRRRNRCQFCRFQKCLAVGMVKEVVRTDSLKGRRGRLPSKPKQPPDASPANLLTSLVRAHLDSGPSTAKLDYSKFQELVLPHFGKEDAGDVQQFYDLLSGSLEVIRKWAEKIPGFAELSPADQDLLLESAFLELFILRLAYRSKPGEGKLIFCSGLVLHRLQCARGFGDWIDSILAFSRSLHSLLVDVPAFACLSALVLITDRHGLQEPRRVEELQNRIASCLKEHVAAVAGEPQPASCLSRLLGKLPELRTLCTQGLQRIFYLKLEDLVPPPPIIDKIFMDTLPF

`COc1cccc2c(Nc3ccc4[nH]c(C(=O)N/N=C/c5ccc(SC)cc5)cc4c3)cc(C)nc12` was tested, and the IC50 (SMMC-7721) was 1400 nM, the Activity (QGY-7703 [1]) was “Dose-dependent effect” and the Activity [2] was “Tde”. For the same compound, the Activity (HepG2 [3]) was “Tde”, the Activity (QGY-7703 [4]) was “Tde” and the Activity (HepG2 [5]) was “Active”. The Activity (HepG2 [6]) was “Dose-dependent effect”, the Activity (HepG2 [7]) was “Active” and the Activity (HepG2 [8]) was “inactive”. The Activity (HepG2 [9]) was “Active”, the Activity (HepG2 [10]) was “Active” and the Activity (HepG2 [11]) was 0.5 g. The Activity (HepG2 [12]) was 18.5%, the Activity (HepG2 [13]) was 0.41% and the Activity (HepG2 [14]) was 23%. The Activity (HepG2 [15]) was “Active”, the Activity (HepG2 [16]) was “inactive” and the Activity (HepG2 [17]) was “Active”.
